# Source: PubChem BioAssay
# Sampled rows, rich in hits. Any-hit rate of the full collection: about 2.3%.
# TRPC6 act: mouse TRPC6 channel activators, primary screen, cell-based, HEK293, membrane potential dye; actives 0.13% (n = 310,000); B-score at 10 µM; HEK293-TRPC6 membrane potential dye fluorescence; stronger effect = higher value; Short transient receptor potential channel 6 (Mus musculus), Q61143; AID 2550, 2010;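 active = B-score of the integrated fluorescence ratio above library mean plus 3 SD, and starting fluorescence ratio within library mean plus 5 SD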;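 note: higher score means more depolarization so channel activation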
# TRPC4 block: inhibitors of mouse TRPC4 channel, primary screen, Fluo4 calcium, HEK293 TRPC4beta/mu-opioid cells | DAMGO-evoked Fluo4 calcium flux; stronger effect = lower value | B-score at 10 µM | actives 0.39% (n = 300,000) | AID 2247, 2010;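 active = B-score over 3 SD under the library average, no early fluorescence shift, positive overall ratio signal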
#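 test system = HEK293 cells with stable TRPC4beta plus mu-opioid receptor expression | detection = Fluo4 Ca2+ flux fluorescence | read-out = integrated fluorescence ratio relative to baseline, converted to per-well B score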
# TRPC4 PAM: positive allosteric modulators of TRPC4, primary screen, cell-based, mouse TRPC4beta, HEK293 mu-opioid, Fluo-4 calcium; Short transient receptor potential channel 4 (Mus musculus), Q9QUQ5; DAMGO EC20, Fluo-4 Ca2+ flux; stronger effect = higher value; B-score at 10 µM; actives 0.42% (n = 310,000); AID 2227, 2009;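 active = B-score of calcium response area above 5 SD of library B-scores, with initial fluorescence ratio within 5 SD of library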;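 note: B-score of integrated fluorescence ratio over time as area under calcium response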
# TRPC6 inh: mouse TRPC6 channel inhibitors, primary screen, cell-based, HEK293, membrane potential dye; Short transient receptor potential channel 6 (Mus musculus), Q61143; ACh-evoked depolarization; stronger effect = lower value; B-score at 10 µM; actives 1.1% (n = 310,000);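 active = B-score under library mean minus 3 SD, initial fluorescence not abnormally high, positive integrated signal ratio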;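 note: B-score derived from integrated fluorescence ratio over the kinetic read; more negative B-score means stronger inhibition of depolarization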
# TRPC4 act: activators of mouse TRPC4 channel, primary screen, Fluo4 calcium, HEK293 TRPC4beta/mu-opioid cells; Short transient receptor potential channel 4 (Mus musculus), Q9QUQ5; Fluo4 calcium fluorescence; stronger effect = higher value; B-score at 10 µM; actives 0.49% (n = 310,000); AID 2237, 2010;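 active = B-score above 5 SD of library B-scores, and initial fluorescence ratio not above library mean plus 5 SD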;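 note: positive B-score marks a calcium rise read as TRPC4 activation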
#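 Assay system: HEK293 cells stably co-expressing mouse TRPC4beta and mu-opioid receptor / Timing: Fluo4 dye loading 45 min at room temperature, 110 s recording / Signal: Fluo4 calcium-sensitive dye fluorescence, kinetic, 1 Hz baseline / Read-out: integrated baseline-normalised fluorescence ratio, converted to per-well B score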
# * = called active by the depositor; i = inactive.
SMILES,TRPC6 act,TRPC4 block,TRPC4 PAM,TRPC6 inh,TRPC4 act
CCCS(=O)(=O)c1c(S(=O)(=O)CCC)c2ccc(C(N)=O)cn2c1C(=O)OC,i,i,i,i,i
N=c1n(CCN2CCOCC2)c2ccccc2n1CC(=O)c1ccc(Cl)c(Cl)c1,i,i,i,i,i
Cc1cc(-c2ccc(C)c(S(=O)(=O)N3CCN(C(=O)c4ccco4)CC3)c2)on1,i,i,45*,i,i
O=C(CN1CC[n+]2c(-c3cccs3)csc21)c1ccc(Br)cc1,i,i,i,-5*,i
CCCOc1ccc(C(=O)NNC(=S)NC(=O)CC)cc1,i,i,i,i,46*
Cc1ccc(Nc2cc(C)nc3ccc(C)cc23)cc1,i,-6*,i,i,i
Cc1ccc(NC(=O)COC(=O)C(NS(=O)(=O)c2ccc(Cl)cc2)C(C)O)cc1 (stereo unspecified),i,i,i,i,i
CC1CCc2c(sc3ncnc(SCC(=O)Nc4ccc(C(=O)O)cc4)c23)C1 (stereo unspecified),i,-6*,i,i,i
COC(=O)c1ccc(N2CCOCC2)c(NC(=O)c2cccs2)c1,i,i,i,i,i
NCC(c1ccc(Cl)cc1Cl)c1c[nH]c2ccccc12 (stereo unspecified),i,i,26*,i,i
CSc1nnc(C2CCN(CC(=O)Nc3ccccc3N3CCOCC3)CC2)n1C,i,i,i,i,i
Cc1ccc(C2(CCNCc3ccc(N(C)C)cc3)CCOC(C(C)C)C2)cc1 (stereo unspecified),i,i,i,i,111*
CC(=O)c1ccc(N2CCN(C(=O)c3ccc(Cn4c(=S)[nH]c5ccc(N6CCOCC6)cc5c4=O)cc3)CC2)cc1,i,i,14*,i,i
O=c1c2ccccc2oc2cc(NCCCN3CCOCC3)ccc12,i,i,i,i,i
COc1ccccc1C1CCN(c2cc(O)ccc2[N+](=O)[O-])CC1,i,-5*,13*,i,i
CCOC(=O)Cn1c(=O)oc2cc(S(=O)(=O)N3CCCC(C(=O)OCC)C3)ccc21 (stereo unspecified),i,i,i,i,i
O=C(c1cccc(N2C(=O)c3ccccc3C2=O)c1)N1CCCC(C(F)(F)F)C1 (stereo unspecified),i,i,i,i,i
Cc1[nH]nc(N)c1N=Nc1ccc(Br)cc1,i,i,i,-5.6*,i
NC(=O)C[n+]1cccc(CNC(=O)c2ccc(OC(F)F)cc2)c1,i,i,i,i,i
COc1ccc(/C=C\c2onc(C)c2S(=O)(=O)N2CCC(C(=O)NCc3ccco3)CC2)cc1,i,i,i,i,i
CCOc1ccc(OCc2ccc(C(=O)NCc3ccncc3)o2)cc1,i,i,i,i,i
COc1ccc(C(=O)c2no[n+]([O-])c2C(=O)c2ccc(OC)cc2)cc1,i,i,53*,i,i
COc1ccc(S(=O)(=O)N2CCN(c3cc(-c4ccccc4)nc4ncnn34)CC2)cc1,i,i,i,i,i
CNC(=S)N/N=C(\C)c1ccc(C(C)(C)C)cc1,i,i,11*,i,i
C=CCO/N=C(/C)c1c(O)c(CC)c(-c2ccccc2)n(-c2ccccc2)c1=O,i,i,i,i,i
SMILES,TRPC6 act,TRPC4 block,TRPC4 PAM,TRPC6 inh,TRPC4 act
O=S(=O)(Cc1ccccc1)N1CCC(c2nc(-c3cccs3)no2)CC1,i,i,17*,i,i
Fc1ccccc1N1CCN(C(c2ccccn2)c2nnnn2C2CCCCC2)CC1 (stereo unspecified),i,i,i,i,i
CCc1cccc(CC)c1NC(=S)NCC(c1cccnc1)N(C)C (stereo unspecified),i,i,i,i,79*
Cc1ccc2c(c1)N(C(=O)CCC(=O)Nc1ccccc1Br)CC(C)O2 (stereo unspecified),i,-9*,i,i,i
CC(=O)Oc1ccc(/C=N/NC(=O)CCSc2ccccc2)cc1,i,i,i,i,i
C=CCn1c(SCC(=O)OC)nc2sc3c(c2c1=O)CCN(C)C3,i,i,i,-5.7*,i
Cc1ccccc1Nc1nc(N)nc(COC(=O)CC2CC3CCC2C3)n1 (stereo unspecified),i,i,i,i,i
COc1ccc(-n2cnnc2SCC(=O)N(C)c2ccccc2)cc1,i,i,i,i,i
COc1ccc(CCC(C)NCC2CCCCC2)cc1 (stereo unspecified),i,-7*,i,i,i
Cc1ccc(-c2nn(-c3ccccc3)cc2CNCc2ccccc2)cc1,i,i,i,i,i
CCCn1c(C2CCCN2c2nc(-c3ccc(C)cc3)cs2)nc2ccccc21 (stereo unspecified),i,i,i,i,46*
CCOc1ccc(/C=C2\SC(=S)N(CCC(=O)N(CCO)c3ccccc3)C2=O)cc1,i,i,12*,i,i
CC(C)C1CC(CCNCc2ccc(N(C)C)cc2)(c2ccccc2)CCO1 (stereo unspecified),i,i,i,i,100*
Oc1cccc(C2c3[nH]c4ccccc4c3CCN2Cc2ccc3c(c2)CCO3)c1 (stereo unspecified),i,-6*,i,i,i
Cc1c(Cl)cccc1NC(=S)N1CCN(Cc2ccccc2)CC1,i,i,i,i,i
CC1(C)CC(NC(=O)c2ccncc2)CC(C)(C)N1O,i,i,i,i,79*
COc1ccc(-c2noc(N3CCC(C(=O)NCCCN4CCCCC4)CC3)n2)cc1,i,i,i,i,i
c1ccc2c(-c3cn4ccccc4n3)c[nH]c2c1,i,-9*,i,-5.5*,i
O=C(N/N=C\c1ccccn1)C1COc2cc3ccccc3cc2O1 (stereo unspecified),i,i,i,i,53*
CC1CCCCC1NC(=O)c1cc2ccccc2o1 (stereo unspecified),i,i,30*,i,i
CC(C)(C)c1ccc(OCc2ccc(C(=O)N3CCOCC3)o2)cc1,i,i,i,i,i
Cc1ccc(-c2csc3ncnc(NCCN4CCOCC4)c23)cc1,i,-6*,i,i,i
